# Assay results from different studies.
# SLC6A3: Sodium-dependent dopamine transporter (SLC6A3, Homo sapiens, UniProt Q01959)
# PDE10A: cAMP and cAMP-inhibited cGMP 3',5'-cyclic phosphodiesterase 10A (PDE10A, Homo sapiens, UniProt Q9Y233)
SMILES,target,assay,test system,setting,inhibition [%]
C#Cc1cc(-c2cc(Nc3nc(N[C@@H](C)c4ccc(F)cn4)ncc3Cl)n[nH]2)ccc1C=O,"Mitogen-activated protein kinase 15 (MAPK15, Homo sapiens, UniProt Q8TD08)","enzyme activity, inhibitor",,0.2 µM,11.5
Cc1cc(O)c(-c2ccc([C@@H](C)CN(C)C)cc2)c2c1[nH]c(=O)c1sccc12,"Serine/threonine-protein kinase D1 (PRKD1, Homo sapiens, UniProt Q15139)","enzyme activity, inhibitor",,0.1 µM,-0.107
N#CC[C@@]12C[C@@H]1[C@@H](n1cnc3c(NCc4cccc(Cl)c4)nc(C#Cc4ccc(Cl)s4)nc31)[C@H](O)[C@@H]2O,SLC6A3,"ligand displacement, radioligand",,10 µM,89
COc1ccc2nccc(Cc3cccc(-c4cnn(C5COC5)c4)c3)c2c1,PDE10A,"enzyme activity, inhibitor, FP",,0.1 µM,3
NC/C(=C\F)COc1cccc(Cn2c(=S)[nH]c(=O)c3[nH]cnc32)c1,"Sodium- and chloride-dependent GABA transporter 1 (Slc6a1, Rattus norvegicus, UniProt P23978)","ligand displacement, radioligand",,10 µM,< 50
c1ccc(-c2cccc(Cc3ncnc4ccccc34)c2)cc1,PDE10A,"enzyme activity, inhibitor, FP",,0.1 µM,0
N#CC[C@@]12C[C@@H]1[C@@H](n1cnc3c(Nc4ccccc4)nc(C#Cc4ccc(Cl)s4)nc31)[C@H](O)[C@@H]2O,SLC6A3,"ligand displacement, radioligand",,10 µM,18
COc1ccc(Cc2nccc3cc(C4COC4)ccc23)cc1OC,PDE10A,"enzyme activity, inhibitor, FP",,0.1 µM,0
CCOC(=O)[C@@]12C[C@@H]1[C@@H](n1cnc3c(NCCCCCc4ccccc4)nc(C#Cc4ccccc4)nc31)[C@H](O)[C@@H]2O,SLC6A3,"transporter uptake, inhibitor, radiometric",HEK293,10 µM,9
